Series [1] deals with sites labeled by [125I]-E-IA-BF-PIPZE (σ1 receptors) (Mus musculus, UniProt O55242). The format is binding.
Series [2] has as its target T1, σ1 receptors (Mus musculus, UniProt O55242). As to conditions: 100 μmol / kg, i.p.; cited from earlier work.
The target in series [3] is T1, σ1 receptors. Kind of series: In vivo specific binding and blocking by pretreatment with σ receptor ligands. The conditions noted are these: for adverse effects or abnormal behaviors: mice.
In series [4] the target is T1, σ1 receptors. Kind of series: Regional brain distribution with blocking pretreatments. The format is in vivo, CD-1 mouse. The conditions noted are these: 2.5 μmol / kg i.v., 60 min, nine regions.
The target in series [5] is vesicular acetylcholine transporter (VAChT). As to conditions: read-out: apparent affinity for VAChT in vitro; cited from earlier work.
Series [6] has as its system σ1 receptors. As to conditions: cited from earlier work.
For series [7], the target named is cannabinoid receptor type 2 (CB2). As to conditions: cited from earlier work.
In a further series the test system is cerebral σ1 receptors. As to conditions: over 30 h, SPECT; cited from earlier work.
Series [8] has as its target T1, σ1 receptors. Kind of series: Competition binding against [3H]-PTZ in mouse brain membranes. The conditions noted are these: read-out: Sigma-1 Ki; [3H]-PTZ, mouse brain membranes; mean ± SEM, n = 4.
The target of series [9] is T1, σ1 receptors. The format is binding.
In series [10] the target is T1, σ1 receptors. Kind of series: "Hot" saturation binding in mouse brain membranes. The gist of the method: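 "Hot" saturation: mouse brain membranes incubated with increasing radioligand concentrations until steady-state binding. Non-specific binding determined in parallel at each concentration with a competing non-radioactive ligand. Specific binding fitted by nonlinear regression to the one-site mass-action equation to give Kd and Bmax. Bound/Free expressed as (fmol/mg protein)/nM for the Scatchard plot. Single experiment.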

Series [11] can be described thus: Lipophilicity, shake-flask n-octanol / buffer pH 7.4. The format is physicochemical. The gist of the method:
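Shake-flask method: radiolabeled test compound partitioned between equal volumes of n-octanol and aqueous buffer pH 7.4, each presaturated with the other. Vortexed, then centrifuged. Each layer sampled in duplicate or triplicate and counted. Counts normalized per g or per mL, and the concentration ratio converted to Log D7.4.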

Series [12] can be described thus: TCA protein precipitation assay of plasma protein binding. The format is in vitro ADME, mouse. The conditions noted are these: for Protein Binding: mouse plasma, 37 °C, 30 min, TCA precipitation, n = 9. The gist of the method:
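Radioiodinated test compound incubated in commercial mouse plasma at 37 °C for 30 min. Proteins then precipitated with cold 10% TCA / 5% HCl to measure protein-bound radioactivity.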

Series [13] can be described thus: Temporal biodistribution after i.v. radioligand in CD-1 mice. The format is in vivo, CD-1 mouse. The method in brief: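 Radioligand given i.v. to male CD-1 mice, with tissues sampled from 5 min to 24 h. Uptake expressed as %ID/g. Clearance half-lives from heart and lung obtained by monoexponential decay fitting.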
A short description of series [14]: Radiometabolite analysis of tissue extracts and urine by HPLC. The format is in vivo, CD-1 mouse. The conditions noted are these: for Radiometabolites Whole Brain, 60 min: mouse, in vivo. The method in brief: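 Organs from i.v.-dosed mice, given more radioactivity than in pharmacokinetic studies, counted and homogenized in methanol/acetonitrile/water containing DTG (100 μM). Homogenates centrifuged, with a radioactivity balance taken for extracts and pellets. Extracts diluted with water and filtered (0.45 μm) for radio-HPLC. Urine only diluted with mobile phase and filtered.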

In series [15] the target is T1, σ1 receptors. Kind of series: Calculated binding potential. The conditions noted are these: single trial, protein assumed 5% of brain tissue. The method in brief: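 The Scatchard Y-intercept, as Bound/Free in (fmol/mg protein)/nM from the in vitro mouse brain membrane saturation experiment, was converted to tissue-concentration units assuming protein is 5% of brain tissue. This gave binding potential for a single trial.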

Where [16] appears, read: 0.1 nM [125I]-E-IA-BF-PIPZE, 37 °C, 180 min, means ± SEM (n = 3 – 6).
Setting [17] is: Cheng-Prusoff, 0.1 nM [125I]-E-IA-BF-PIPZE, means ± SEM (n = 3 – 6).
[18] abbreviates: listed as [^125I]-E-IA-BF-PIPZE.
The mark [19] stands for this setting: 15 min, defined by BD1063 5 μmol / kg i.v.

Where two headings read alike, the source gives them in different places. A value given as a limit tells only on which side of the number the result lay.

The values that follow come from publication PMC5161541 (Nuclear medicine and biology, 2016).

Chain of sites labeled by [125I]-E-IA-BF-PIPZE (σ1 receptors) (O55242 whole entry): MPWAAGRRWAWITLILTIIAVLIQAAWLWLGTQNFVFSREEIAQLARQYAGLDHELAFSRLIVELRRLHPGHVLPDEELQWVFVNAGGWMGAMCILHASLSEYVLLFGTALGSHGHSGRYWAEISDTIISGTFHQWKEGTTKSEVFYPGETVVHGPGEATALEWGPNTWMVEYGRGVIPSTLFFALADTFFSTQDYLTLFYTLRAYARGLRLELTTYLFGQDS
T1 sequence (O55242 whole entry): as above

In the case of `CC(C)=CCN1CC[C@]2(C)c3cc(O)ccc3C[C@H]1[C@H]2C` [(+)-Pentazocine, (+)-pentazocine], in series [1] (means ± SEM (n = 3 – 6)), the “Hill (nH)” value was 0.9 ± 0.1.

Take `COC(=O)[C@H]1[C@@H](OC(=O)c2ccccc2)C[C@@H]2CC[C@H]1N2C` [(−)-cocaine]: the “inhibition of [125I]-E-IA-DM-PE-PIPZE uptake” value at σ1 receptors [2] is 50%.

The IC50 is the concentration needed to halve the response being measured. `CN1CCN(CCc2ccc(Cl)c(Cl)c2)CC1` [BD1063] gave a concentration for half-maximal inhibition (IC50) in [1] (setting [16]) of 13.6 ± 0.7 nM. The compound further registered a Ki in series [1] (setting [17]) of 9.6 ± 0.5 nM. For the same compound, the “Hill (nH)” value in series [1] (means ± SEM (n = 3 – 6)) is listed as 1.3 ± 0.1. Also, the “adverse effects or abnormal behaviors” value at σ1 receptors [3] (2.5 μmol / kg i.v.) is “No adverse effects or abnormal behaviors”. Moreover, the “radioactivity in the blood after pretreatment” value on σ1 receptors [3] (60 min, blocker 2.5 μmol / kg i.v.) stood at 0.76 ± 0.04 %ID / g.

`COc1cc2c(cc1OC)CN(CCCCNC(=O)c1cc(Br)cc(OC)c1OC)CC2` [Br-Mach, reference compound] displayed an IC50 in series [1] (setting [16]) of 9850 ± 807 nM. In [1] (setting [17]), this compound displayed a Ki of 6390 ± 524 nM. In addition, the “Hill (nH)” value in [1] (means ± SEM (n = 3 – 6)) came to 1.1 ± 0.2. In addition, the “reduction of radioligand uptake across brain regions” value on σ1 receptors [4] was “minimal but statistically significant”. Besides, at σ1 receptors [3] (2.5 μmol / kg i.v., 60 min), the “decrease of radioligand uptake in brain” value is given as 14%; the “decrease of radioligand uptake in heart” value was 15%; the “decrease of radioligand uptake in muscle” value is reported as 24%; the “inhibition of radioligand uptake in spleen, kidney, lung or liver” value is on record as “did not inhibit”. Also, the “adverse effects or abnormal behaviors” value on σ1 receptors [3] (2.5 μmol / kg i.v.) is on record as “No adverse effects or abnormal behaviors”.

As to `Cc1ccccc1NC(=N)Nc1ccccc1C` [DTG, ditolylguanidine], in series [1], inhibition was half-maximal at 209 ± 14 nM (IC50) and the Ki amounted to 114 ± 7 nM. In addition, the “Hill (nH)” value in series [1] (means ± SEM (n = 3 – 6)) is listed as 1.0 ± 0.1.

Take `COc1ccc(CCN2CCN(CCCc3ccccc3)CC2)cc1OC` [SA4503, 1-[2-(3,4-dimethoxyphenyl)ethyl]-4-(3-phenylpropyl)piperazine]: the Ki in series [5] was 50 nM.

In the case of `COc1ccc(CCN2CCN(CCCc3ccccc3)CC2)cc1` [YZ-067], the “σ1 receptor affinity relative to SA4503” value with σ1 receptors [6] is recorded as “improved affinity”.

Take `CCCCCCC(C)(C)c1ccc([C@@H]2C[C@H](O)CC[C@H]2CCCO)c(O)c1` [[^3H]-CP55940]: the Kd in series [7] was 1.5 nM.

With `N#Cc1ccc(OCC2CCN(CC=CI)CC2)cc1` [[^123I]-TPCNE, [^123I]-1-(iodopropen-2-yl)-4-[(4-cyanophenoxy)methyl]piperidine], the Ki at σ1 receptors [6] (read-out: apparent affinity (Ki) for σ1 sites in vitro) was 0.67 nM.

For the compound `N#Cc1ccc(OCC2CCN(CC=C[123I])CC2)cc1` [[^123I]-TPCNE, [^123I]-1-(iodopropen-2-yl)-4-[(4-cyanophenoxy)methyl]piperidine], in the series on cerebral σ1 receptors, the “clearance from human brain” value is recorded as “no clearance”.

With `I/C=C/CN1CCN(CCc2ccc3c(c2)CCO3)CC1` [[^125I]-E-IA-BF-PE-PIPZE, [^125I]-(E)-1-(2-(2,3-dihydrobenzofuran-5-yl)ethyl)-4-(iodoallyl)piperazine], the Ki on σ1 receptors [8] was 0.43 nM. The Kd on σ1 receptors [9] (read-out: kinetically determined Kd (koff / kon), from rate constants) came to 0.042 nM.

As usually defined, the koff is the first-order rate constant of dissociation. As to `[125I]/C=C/CN1CCN(CCc2ccc3c(c2)CCO3)CC1` [[^125I]-E-IA-BF-PE-PIPZE, [^125I]-(E)-1-(2-(2,3-dihydrobenzofuran-5-yl)ethyl)-4-(iodoallyl)piperazine], on σ1 receptors [9] (0.16 nM radioligand, 37 °C), the kobs was found to be 0.016 ± 0.002 min⁻¹ and the “time to steady-state binding” value is about 180 min. This compound registered a koff at σ1 receptors [9] (0.16 nM radioligand, 37 °C, haloperidol-initiated dissociation) of 5.5e-05 ± 5e-06 s⁻¹. In addition, the “Bound / Free Y-intercept” value at σ1 receptors [10] ((fmol / mg protein) / nM, single experiment) is 1942. Moreover, at σ1 receptors [10] (Kd 0.042 nM vs […]), the “fold higher affinity from rate constants compared to saturation binding” value was determined as 5.7 fold. Moreover, the “fold higher σ1 receptor affinity than [125I]-E-IA-DM-PE-PIPZE” value at σ1 receptors [10] (measured Kd, mouse brain membranes) is 16 fold. The Bmax at σ1 receptors [10] (mouse brain membranes, 37 °C, 180 min, four trials, listed as [^125I]-E-IA-BF-PIPZE) is 472 ± 13 fmol / mg protein. The “fold higher lipophilicity than [125I]-E-IA-DM-PE-PIPZE” value in [11] was 2.8 fold. Besides, the “Log D7.4” value in series [11] (n-octanol / buffer pH 7.4, n = 5) came out at 2.69 ± 0.28. Also, in [12], the “increase of protein binding with respect to [125I]-E-IA-DM-PE-PIPZE” value was determined as 50% and the “Protein Binding” value was 71 ± 0.3%. In addition, the “Protein Binding” value in series [12] (setting [18]) was 71.2 ± 0.3%. For the same compound, in series [13] (5 min), the blood level is 0.31 ± 0.03 %ID / g and the “radioactivity in the eye” value was determined as 2.01 ± 0.13 %ID / g. Also, the brain uptake in series [13] (5 min, i.v., mean ± SD) was determined as 6.14 ± 0.94 %ID / g. Moreover, the peak brain uptake in [13] (15 min, i.v., mean ± SD) is given as 6.56 ± 1.23 %ID / g. This compound also displayed a brain uptake in [13] (4 h) of 4.48 ± 0.22 %ID / g. In addition, in series [13] (24 h), the blood level came to 0.08 ± 0.01 %ID / g and the brain uptake is 0.76 ± 0.091 %ID / g. Further, the “clearance t½ from lung” value in series [13] (monoexponential decay, r^2 0.88) is 1.73 h. Moreover, the “clearance t½ from heart” value in series [13] (monoexponential decay, r^2 0.90) worked out at 1.98 h. Also, in series [13] (mouse, in vivo), the “initial whole brain uptake” value is reported as over 6 % injected dose / g; the “uptake in heart relative to brain, higher by” value was found to be 50%; the “uptake in lung compared to brain” value is given as 5 fold. In addition, in [14] (60 min), the “extractable radioactivity, liver” value turned out to be 80% and the “urinary radioactivity as polar metabolites” value was found to be 99%. For the same compound, in [14] (60 min, 100 μCi i.v.), the “radioactivity in brain tissue from intact radioligand” value is “About 99%”. In addition, the “Radiometabolites Whole Brain, 60 min” value in [14] came to 1%. In series [14] (setting [18]), the “Radiometabolites Whole Brain, 60 min” value amounted to 1%. Further, the “Binding Potential (BP)” value at σ1 receptors [15] is reported as 97. Besides, on σ1 receptors [3] (setting [19]), the “specific radioligand binding in brain” value was determined as 75%, the “specific radioligand binding in heart” value is 87%, the “specific radioligand binding in lung” value worked out at 87% and the “specific radioligand binding in muscle” value is 61%. For the same compound, the “radioactivity in the blood, controls” value at σ1 receptors [3] (60 min, saline-treated control group) is given as 0.38 ± 0.09 %ID / g. In addition, on σ1 receptors [3] (mouse, in vivo, 0.5 h), the “Non-Specific binding Whole Brain, 30 min” value came out at 0.89 %ID /g and the “Specific binding Whole Brain, 30 min” value was 4.90 %ID /g. Besides, at σ1 receptors [3] (mouse, in vivo, 1 h), the “Non-Specific binding Whole Brain, 60 min” value stood at 0.60 %ID /g and the “Specific binding Whole Brain, 60 min” value was found to be 5.38 %ID /g. On σ1 receptors [3] (mouse, in vivo, 4 h), the “Non-Specific binding Whole Brain, 240 min” value worked out at 0.34 %ID /g and the “Specific binding Whole Brain, 240 min” value was 4.14 %ID /g. Further, at σ1 receptors [3] (ratio of %ID /g values), the “Specific / Non-Specific Whole Brain, 30 min” value came out at 5.5; the “Specific / Non-Specific Whole Brain, 60 min” value is given as 9.0; the “Specific / Non-Specific Whole Brain, 240 min” value is listed as 12. Further, the “Specific / Non-Specific Whole Brain, 240 min” value at σ1 receptors [3] (ratio of %ID /g values, listed as [^125I]-E-IA-BF-PIPZE) was found to be 12.2.
